Assay [1] is filed under the species Canis familiaris. Briefly: Percent reduction in Uncinaria eggs per gram, after oral treatment of 75 mg/dog dose of compound in a single treatment. In kind it is functional, Canis lupus familiaris, Egg.
The species named for assay [2] is Canis familiaris. Briefly: Percent reduction in Toxascaris eggs per gram, after oral treatment of 75 mg/dog dose of compound in a single treatment. In kind it is functional, Canis lupus familiaris, Egg. Summed up: (§1)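 Dogs naturally infected with Toxascaris leonina were experimentally infected with mixed Ancylostoma caninum and Uncinaria stenocephala larvae. Finely ground compound was given orally in gelatin capsules. Three egg count determinations were made before and three after treatment in each experiment.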

The species named for assay [3] is Mus musculus. Briefly: Percent clearance of Nematospiroides dubius from mouse after oral treatment of 0.45 mg/mouse/day. In kind it is functional. A digest of the protocol:
(§2)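 Mice naturally carrying Syphacia obvelata were experimentally infected with Nematospiroides dubius and Hymenolepis nana, then grouped after a 2-week prepatency. Finely ground compound was suspended in aqueous 0.10% carboxymethylcellulose, 0.04% polysorbate 80 and 0.0042% polyparaben, and 0.1 mL was given orally by cannula once daily for 4 days to five mice. Necropsy followed 2 days later, scoring presence or absence of each parasite. Control clearance was subtracted from the treated clearance.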

Assay [4] is filed under the species Mus musculus. Briefly: Percent clearance of Syphacaia obvelata from mouse after oral treatment of 0.45 mg/mouse/day. The class given is functional. A digest of the protocol:
as §2

Assay [5] relates to Ovis aries. Briefly: Percent reduction in Trichostrongylus eggs per gram, after treatment with 400 mg/kg dose of compound perorally in sheep. In kind it is functional, Egg. To be noted: route oral. A digest of the protocol:
(§3)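 Naturally parasitized lambs, dosed orally either with a suspension by stomach tube or with finely ground compound in gelatin capsules by balling gun. Activity was scored by the clinical test method, meaning a significant fall in helminth egg counts after treatment.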

For assay [6], the system named is Ovis aries. Briefly: Percent reduction in Trichuris eggs per gram, after treatment with 200 mg/kg dose of compound perorally in sheep. The class given is functional, Egg. The following applies: dose 200 mg/kg; route oral. Summed up: as §3
In assay [7] the test system is Ovis aries. Briefly: Percent reduction in Trichuris eggs per gram, after treatment with 400 mg/kg dose of compound perorally in sheep. The class given is functional, Egg. To be noted: route oral. A digest of the protocol:
as §3

The test system of assay [8] is Ovis aries. Briefly: Percent reduction in Haemonchus eggs per gram, after treatment of 200 mg/kg dose of compound perorally in sheep. The class given is functional, Egg. The following applies: route oral. Summed up:
(§4)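 Naturally parasitized lambs received compound orally, either as the aqueous suspension by stomach tube or as finely ground powder in gelatin capsules by balling gun. Activity was judged by the clinical test method, as a significant decrease in posttreatment helminth egg counts.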

For assay [9], the system named is Ovis aries. Briefly: Percent reduction in Strongyloides eggs per gram, after treatment with 400 mg/kg dose of compound perorally in sheep. In kind it is functional, Egg. The following applies: route oral. Summed up:
as §3

Assay [10] deals with Ovis aries. Briefly: Percent reduction in Ostertagia eggs per gram, after treatment with 400 mg/kg dose of compound perorally in sheep. To be noted: route oral. In kind it is functional, Egg. A digest of the protocol:
as §3

In assay [11] the test system is Ovis aries. Briefly: Percent reduction in Trichostrongylus eggs per gram, after treatment of 200 mg/kg dose of compound perorally in sheep. In kind it is functional, Egg. The following applies: route oral. Summed up: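 Lambs naturally parasitized with helminths. Finely ground compound was given orally, either as an aqueous suspension by stomach tube or weighed into gelatin capsules given by balling gun. Activity was assessed by the clinical test method: the reduction in helminth egg counts after treatment.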

The subject of assay [12] is Ovis aries. Briefly: Percent reduction in Oesophagostomum eggs per gram, after treatment of 200 mg/kg dose of compound perorally in sheep. The following applies: route oral. In kind it is functional, Egg. A digest of the protocol: (§5)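 Naturally parasitized lambs were dosed orally at the stated mg/kg. Dosing was either as a suspension of finely ground compound by stomach tube, or as ground compound weighed into gelatin capsules and given by balling gun. Activity was scored by the clinical test method: the decrease in posttreatment helminth eggs per gram.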

The test system of assay [13] is Ovis aries. Briefly: Percent reduction in Ostertagia eggs per gram, after treatment of 200 mg/kg dose of compound perorally in sheep. In kind it is functional, Egg. To be noted: route oral. A digest of the protocol: as §5
In assay [14] the test system is Ovis aries. Briefly: Percent reduction in Strongyloides eggs per gram, after treatment with 200 mg/kg dose of compound perorally in sheep. To be noted: route oral. In kind it is functional, Egg. A digest of the protocol: as §3
Assay [15] has as its system Ovis aries. Briefly: Percent reduction in Haemonchus eggs per gram, after treatment with 400 mg/kg dose of compound perorally in sheep. The class given is functional, Egg. The following applies: route oral. Summed up: as §5
The species entered for assay [16] is Canis familiaris. Briefly: Percent reduction in Uncinaria eggs per gram, after treatment with 200 mg/dog dose of compound in a single treatment. In kind it is functional, Canis lupus familiaris, Egg. A digest of the protocol: as §1
For assay [17], the species on record is Canis familiaris. Briefly: Percent reduction in Ancylostoma eggs per gram, after oral treatment of 175 mg/dog dose of compound in a single treatment. In kind it is functional, Canis lupus familiaris, Egg. A digest of the protocol: (§6)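 Dogs naturally infected with Toxascaris leonina were experimentally infected with mixed Ancylostoma caninum and Uncinaria stenocephala larvae. Finely ground compound was given orally in gelatin capsules. Fecal egg counts were taken three times before and three times after treatment, and activity was taken as the fall in egg counts.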

Assay [18] is filed under the species Canis familiaris. Briefly: Percent reduction in Ancylostoma eggs per gram, after treatment with 200 mg/dog dose of compound in a single treatment. In kind it is functional, Canis lupus familiaris, Egg. A digest of the protocol: as §6
The species entered for assay [19] is Canis familiaris. Briefly: Percent reduction in Toxascaris eggs per gram, after treatment with 200 mg/dog dose of compound in a single treatment. In kind it is functional, Canis lupus familiaris, Egg. A digest of the protocol: as §1
Assay [20] is filed under the species Mus musculus. Briefly: Percent clearance of Nematospiroides dubius from mouse after oral treatment of 1.87 mg/mouse/day. In kind it is functional. A digest of the protocol:
as §2

The species named for assay [21] is Mus musculus. Briefly: Percent clearance of Syphacaia obvelata from mouse after oral treatment of 1.87 mg/mouse/day. The class given is functional. Summed up:
as §2

Assay [22] relates to Ovis aries. Briefly: Percent reduction in Trichostrongylus eggs per gram, after treatment with 250 mg/kg dose of compound perorally in sheep. The following applies: route oral. In kind it is functional, Egg.
Assay [23] has as its system Ovis aries. Briefly: Percent reduction in Trichostrongylus eggs per gram, after treatment with 325 mg/kg dose of compound perorally in sheep. The class given is functional, Egg. The following applies: route oral.
In assay [24] the test system is Ovis aries. Briefly: Percent reduction in Trichostrongylus eggs per gram, after treatment with 450 mg/kg dose of compound perorally in sheep. In kind it is functional, Egg. The following applies: route oral. Summed up: as §3
For assay [25], the system named is Ovis aries. Briefly: Percent reduction in Trichuris eggs per gram, after treatment with 325 mg/kg dose of compound perorally in sheep. In kind it is functional, Egg. To be noted: route oral.
Assay [26] concerns Ovis aries. Briefly: Percent reduction in Strongyloides eggs per gram, after treatment with 450 mg/kg dose of compound perorally in sheep. The following applies: route oral. In kind it is functional, Egg. Summed up:
as §3

Assay [27] has as its system Ovis aries. Briefly: Percent reduction in Haemonchus eggs per gram, after treatment with 250 mg/kg dose of compound perorally in sheep. In kind it is functional, Egg. To be noted: route oral. A digest of the protocol:
as §5

The test system of assay [28] is Ovis aries. Briefly: Percent reduction in Haemonchus eggs per gram, after treatment with 325 mg/kg dose of compound perorally in sheep. In kind it is functional, Egg. To be noted: route oral. A digest of the protocol: as §5
In assay [29] the test system is Ovis aries. Briefly: Percent reduction in Nematodirus eggs per gram, after treatment with 250 mg/kg dose of compound perorally in sheep. In kind it is functional, Egg. To be noted: route oral. Summed up: as §5
The test system of assay [30] is Ovis aries. Briefly: Percent reduction in Nematodirus eggs per gram, after treatment with 450 mg/kg dose of compound perorally in sheep. The class given is functional, Egg. The following applies: route oral. Summed up:
as §5

Assay [31] deals with Ovis aries. Briefly: Percent reduction in Strongyloides eggs per gram, after treatment with 250 mg/kg dose of compound perorally in sheep. In kind it is functional, Egg. The following applies: route oral. A digest of the protocol: as §3
In assay [32] the test system is Ovis aries. Briefly: Percent reduction in Haemonchus eggs per gram, after treatment with 450 mg/kg dose of compound perorally in sheep. The class given is functional, Egg. The following applies: route oral. A digest of the protocol: as §5
The subject of assay [33] is Ovis aries. Briefly: Percent reduction in Moniezia eggs per gram, after treatment with 400 mg/kg dose of compound perorally in sheep. In kind it is functional, Egg. To be noted: route oral. A digest of the protocol: as §5
In assay [34] the test system is Ovis aries. Briefly: Percent reduction in Strongyloides eggs per gram, after treatment with 325 mg/kg dose of compound perorally in sheep. The class given is functional, Egg. To be noted: route oral. A digest of the protocol:
as §3

In assay [35] the test system is Ovis aries. Briefly: Percent reduction in Ostertagia eggs per gram, after treatment with 450 mg/kg dose of compound perorally in sheep. In kind it is functional, Egg. The following applies: route oral. A digest of the protocol:
as §3

Assay [36] has as its system Ovis aries. Briefly: Percent reduction in Oesophagostomum eggs per gram, after treatment with 450 mg/kg dose of compound perorally in sheep. In kind it is functional, Egg. The following applies: route oral. Summed up:
as §5

Assay [37] concerns Ovis aries. Briefly: Percent reduction in Oesophagostomum eggs per gram, after treatment with 250 mg/kg dose of compound perorally in sheep. The class given is functional, Egg. The following applies: route oral. Summed up:
as §5

In assay [38] the test system is Ovis aries. Briefly: Percent reduction in Trichuris eggs per gram, after treatment with 250 mg/kg dose of compound perorally in sheep. The class given is functional, Egg. To be noted: route oral. Summed up:
as §3

Assay [39] relates to Ovis aries. Briefly: Percent reduction in Ostertagia eggs per gram, after treatment with 325 mg/kg dose of compound perorally in sheep. The class given is functional, Egg. The following applies: route oral. Summed up: as §3
Assay [40] concerns Ovis aries. Briefly: Percent reduction in Cooperia eggs per gram, after treatment with 400 mg/kg dose of compound perorally in sheep. In kind it is functional, Egg. To be noted: route oral. Summed up: as §4
Assay [41] concerns Ovis aries. Briefly: Percent reduction in Ostertagia eggs per gram, after treatment with 250 mg/kg dose of compound perorally in sheep. In kind it is functional, Egg. The following applies: route oral. Summed up:
as §3

Assay [42] is filed under the species Canis familiaris. Briefly: Percent reduction in Uncinaria eggs per gram, after oral treatment of 175 mg/dog dose of compound in a single treatment. The class given is functional, Canis lupus familiaris, Egg.
Assay [43] concerns Ovis aries. Briefly: Percent reduction in Trichuris eggs per gram, after treatment with 450 mg/kg dose of compound perorally in sheep. The class given is functional, Egg. To be noted: route oral. Summed up: as §3

On to `Fc1c(F)c(F)c(/C(Cl)=N/Nc2ccccc2)c(F)c1F`, for which the Reduction in assay [1] was determined as 100%; in [2], 71.4%; in assay [5] it was 96%; in assay [6], 10%; in assay [7], 88%; in assay [8], 85%. Besides, the Reduction in [9] came to 99%; in assay [10] it was 95%; in [11] it was 0%; in assay [12], 100%; in [13] it was 93%; in [14], 93%. In assay [15], the Reduction amounted to 96%. Besides, the Parasite_Clearance in assay [3] and in assay [4] was 0% in each case.

Take `Cl/C(=N\Nc1c(Cl)cc(Cl)cc1Cl)c1ccccc1`: the Reduction in [16] was determined as 59%; in [17], 31%; in assay [18] it was 87%; in assay [19], 67%; in assay [22], 98%; in [23], 33%. Moreover, the Reduction in [5] is reported as 77%; in assay [24], 100%; in [25], 0%; in assay [7], 14%; in assay [26] it was 100%; in assay [27], 98%. For the same molecule, the Reduction is 99% in assay [28]; 82% in assay [29]; 63% in assay [30]; 95% in [31]; 94% in [32]; 100% in [33]. For the same molecule, the Reduction worked out at 79% in [34]; 100% in assay [10]; 100% in assay [35]; 0% in assay [36]; 95% in assay [37]; 63% in [38]. Also, the Reduction stood at 98% in assay [39]; 100% in [40]; 100% in [41]; 26% in [42]; 29% in [43]; 85% in assay [15]. The Parasite_Clearance in [20] was 80%; in assay [21] it was 20%.

For the origin of these results see ChEMBL document CHEMBL1121917, “Structure--activity relationships in a broad-spectrum anthelmintic series. Acid chloride phenylhydrazones. 1. Aryl substitutions and chloride variations” (1981).
